Test results: ChEMBL document CHEMBL5724801, “EUbOPEN Chemogenomics Library - Multiplex” (2024)
Where “and” joins values, the source holds several entries; their conditions need not be identical. Equal entries are not always repeated.

System: U2OS
Assay: Multiplex assay against U2OS
Format: toxicity, cell-based
Settings: human
In short: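 At seeding, live cells were stained with Hoechst33342, BioTracker Green Microtubule Cytoskeleton Dye, MitoTracker Red and Annexin V Alexa Fluor 680. After compound addition they were imaged on a CQ1 microscope at 37°C and 5% CO2, and CellPathfinder machine-learning gating sorted them into Hoechst high-intensity objects or normal cells, with normal cells further split into healthy, pyknosed or fragmented nuclei and pyknosed cells into mitotic or apoptotic. Tubulin, mitochondrial-mass and membrane-permeability phenotypes are given as per cents of cells with healthy nuclei.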

[1] = 12 h, 1 µM, compound concentration 1 uM
[2] = 12 h, 10 µM, compound concentration 10 uM
[3] = 24 h, 1 µM, compound concentration 1 uM
[4] = 24 h, 10 µM, compound concentration 10 uM
[5] = 48 h, 1 µM, compound concentration 1 uM
[6] = 48 h, 10 µM, compound concentration 10 uM

## N#Cc1cc(F)cc(-c2nc(-c3ccc(F)cn3)no2)c1
[1]
  Population Apoptotic (%): 55% and 100%
  Population Fragmented Nuclei (%): 24% and 17%
  Population Healthy Nuclei (%): 65% and 79%
  Population Hoechst High Intensity Objects (%): 1% and 0%
  Population Membrane Permeable-Phenotype (%): 5% and 6%
  Population Mitochondria Different-Phenotype (%): 0% and 5%
  Population Normal (%): 98% and 99%
  Population Pyknosed Nuclei (%): 10% and 4%
  Population Tubulin-Different-Phenotype (%): 3% and 2%
  Total Cell Count: 178 and 101
[2]
  Population Apoptotic (%): 76% and 88%
  Population Fragmented Nuclei (%): 33% and 12%
  Population Healthy Nuclei (%): 59% and 81%
  Population Hoechst High Intensity Objects (%): 1%
  Population Membrane Permeable-Phenotype (%): 8% and 7%
  Population Mitochondria Different-Phenotype (%): 2% and 4%
  Population Mitotic Cells (%): 23% and 11%
  Population Normal (%): 98%
  Population Pyknosed Nuclei (%): 6%
  Population Tubulin-Different-Phenotype (%): 2% and 1%
  Total Cell Count: 196 and 151
[3]
  Population Apoptotic (%): 90%
  Population Fragmented Nuclei (%): 22% and 8%
  Population Healthy Nuclei (%): 66% and 84%
  Population Hoechst High Intensity Objects (%): 4% and 0%
  Population Membrane Permeable-Phenotype (%): 8% and 2%
  Population Mitochondria Different-Phenotype (%): 0% and 3%
  Population Mitotic Cells (%): 9% and 10%
  Population Normal (%): 95% and 99%
  Population Pyknosed Nuclei (%): 11% and 8%
  Population Tubulin-Different-Phenotype (%): 4% and 2%
  Total Cell Count: 197 and 126
[4]
  Population Apoptotic (%): 93% and 88%
  Population Healthy Nuclei (%): 60% and 85%
  Population Hoechst High Intensity Objects (%): 1% and 0%
  Population Membrane Permeable-Phenotype (%): 7% and 5%
  Population Mitochondria Different-Phenotype (%): 0% and 1%
  Population Mitotic Cells (%): 6% and 11%
  Population Normal (%): 98% and 99%
  Population Pyknosed Nuclei (%): 7% and 4%
  Population Tubulin-Different-Phenotype (%): 2% and 1%
  Total Cell Count: 230 and 216
[5]
  Population Apoptotic (%): 96% and 100%
  Population Fragmented Nuclei (%): 18% and 15%
  Population Healthy Nuclei (%): 71% and 79%
  Population Hoechst High Intensity Objects (%): 1%
  Population Membrane Permeable-Phenotype (%): 4%
  Population Mitochondria Different-Phenotype (%): 0% and 3%
  Population Mitotic Cells (%): 3% and 0%
  Population Normal (%): 98%
  Population Pyknosed Nuclei (%): 9% and 5%
  Population Tubulin-Different-Phenotype (%): 2% and 1%
  Total Cell Count: 290 and 199
[6]
  Population Apoptotic (%): 85% and 94%
  Population Fragmented Nuclei (%): 30% and 10%
  Population Healthy Nuclei (%): 62% and 84%
  Population Hoechst High Intensity Objects (%): 1%
  Population Membrane Permeable-Phenotype (%): 6% and 4%
  Population Mitochondria Different-Phenotype (%): 2%
  Population Mitotic Cells (%): 14% and 5%
  Population Normal (%): 98%
  Population Pyknosed Nuclei (%): 7% and 5%
  Population Tubulin-Different-Phenotype (%): 3% and 2%
  Total Cell Count: 282 and 344

## O=C(CCCc1ccccc1)Nc1nc2ccccc2c(=O)s1
[1]
  Population Apoptotic (%): 92% and 55%
  Population Fragmented Nuclei (%): 26% and 17%
  Population Healthy Nuclei (%): 64% and 74%
  Population Hoechst High Intensity Objects (%): 2% and 0%
  Population Membrane Permeable-Phenotype (%): 4% and 7%
  Population Mitochondria Different-Phenotype (%): 2% and 3%
  Population Normal (%): 97% and 100%
  Population Pyknosed Nuclei (%): 9% and 7%
  Population Tubulin-Different-Phenotype (%): 1% and 2%
  Total Cell Count: 274 and 113
[2]
  Population Apoptotic (%): 72% and 100%
  Population Fragmented Nuclei (%): 31% and 20%
  Population Healthy Nuclei (%): 58% and 67%
  Population Hoechst High Intensity Objects (%): 2% and 4%
  Population Membrane Permeable-Phenotype (%): 2% and 7%
  Population Mitochondria Different-Phenotype (%): 0% and 6%
  Population Normal (%): 97% and 95%
  Population Pyknosed Nuclei (%): 9% and 11%
  Population Tubulin-Different-Phenotype (%): 1% and 6%
  Total Cell Count: 270 and 101
[3]
  Population Apoptotic (%): 79% and 84%
  Population Fragmented Nuclei (%): 22% and 17%
  Population Healthy Nuclei (%): 68% and 73%
  Population Hoechst High Intensity Objects (%): 1% and 0%
  Population Membrane Permeable-Phenotype (%): 4% and 8%
  Population Mitochondria Different-Phenotype (%): 2%
  Population Mitotic Cells (%): 20% and 15%
  Population Normal (%): 98% and 100%
  Population Pyknosed Nuclei (%): 9%
  Population Tubulin-Different-Phenotype (%): 2% and 3%
  Total Cell Count: 325 and 141
[4]
  Population Apoptotic (%): 86% and 100%
  Population Fragmented Nuclei (%): 25% and 19%
  Population Healthy Nuclei (%): 65% and 71%
  Population Hoechst High Intensity Objects (%): 2% and 1%
  Population Membrane Permeable-Phenotype (%): 5% and 8%
  Population Mitochondria Different-Phenotype (%): 1% and 2%
  Population Mitotic Cells (%): 13% and 0%
  Population Normal (%): 97% and 98%
  Population Pyknosed Nuclei (%): 9%
  Population Tubulin-Different-Phenotype (%): 4% and 3%
  Total Cell Count: 319 and 124
[5]
  Population Apoptotic (%): 91% and 87%
  Population Fragmented Nuclei (%): 13% and 19%
  Population Healthy Nuclei (%): 76% and 71%
  Population Hoechst High Intensity Objects (%): 7% and 5%
  Population Membrane Permeable-Phenotype (%): 3%
  Population Mitochondria Different-Phenotype (%): 2% and 3%
  Population Mitotic Cells (%): 8% and 12%
  Population Normal (%): 92% and 94%
  Population Pyknosed Nuclei (%): 9% and 8%
  Population Tubulin-Different-Phenotype (%): 1% and 6%
  Total Cell Count: 394 and 192
[6]
  Population Apoptotic (%): 91% and 95%
  Population Fragmented Nuclei (%): 20% and 15%
  Population Healthy Nuclei (%): 70% and 72%
  Population Hoechst High Intensity Objects (%): 2% and 0%
  Population Membrane Permeable-Phenotype (%): 5% and 9%
  Population Mitochondria Different-Phenotype (%): 0% and 3%
  Population Mitotic Cells (%): 8% and 4%
  Population Normal (%): 97% and 99%
  Population Pyknosed Nuclei (%): 8% and 12%
  Population Tubulin-Different-Phenotype (%): 3% and 5%
  Total Cell Count: 427 and 175
